NRP1-CendR mod – NRP-1/CendR interaction modulation; inhibition, % at 25 µM; FAM-RPARPAR peptide binding to NRP-1, fluorescence polarization; AID 602438; hit rate 0.85% among 360,000;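 active means inhibition or corrected inhibition above about 18%, plus a signal ratio from 0.5 to 1.5, limit read from the data, passing the limit was not always enough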
Hep lipid drop – modulators of hepatic lipid droplet formation. inhibition, % at 6.5 µM. hit rate 0.4% among 240,000. AML12 mouse hepatocytes, oleate lipid droplets, BODIPY imaging;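 active means lipid droplet intensity inhibited by at least 50%, with more than 500 cells counted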
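Assay system: AML12 mouse liver cells | Compound: 6.5 µM single-point dosing | Schedule: Overnight exposure | Technique: Fluorescence imaging, 20x objective, two fields per well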
Arrestin-AP2 inh – blocks beta-arrestin peptide binding to AP2 adaptin; AID 504490; FITC-arrestin peptide / GST-AP2 beads, flow cytometry; AP2 beta2 appendage carries R879A mutation; hit rate 0.31% among 340,000; inhibition, % at 10 µM;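 active means inhibition above a set limit, near 3 SD of compounds lacking own fluorescence, cut at about 54% in these data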;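 further: plate controls were DMSO wells for no effect and 5 µM unlabelled arrestin peptide for full effect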
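Measured by: flow cytometry, FL1 (488/535 nm); Material: AP2 appendage R879A on GSH beads; Evaluation: percent response; Timing: pre-incubation 12 min, peptide binding 1 h, room temperature; Also added: 50 nM FITC-arrestin peptide; Medium: PBS with 0.05% Tween 20 and 0.1% BSA.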
M18AAP inhibitor – PfM18AAP enzyme inhibition; AID 1822; inhibition, % at 7.35 µM; recombinant PfM18AAP, H-Glu-NHMec fluorogenic cleavage; hit rate 1.2% among 290,000;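 active means inhibition above the campaign mean inhibition over all tested compounds plus 3 SD, cut at about 28% in these data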;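 further: 0% = plate median of test compound wells and 100% = 2 mM ZnCl2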
HTR2A ag – agonists of mouse serotonin 5-HT2A receptor (HTR2A) | P35363 | CHO-K1 mHTR2A beta-arrestin complementation, luminescence; percent of 30 µM serotonin response | activation, % at 7.6 µM | hit rate 0.66% among 360,000 | AID 624169;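 active means activation above a run cutoff, the mean activation of all tested compounds plus 3 SD, cut at about 14% in these data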;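 further: 0% = plate median of compound wells and 100% = 30 µM serotonin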
sPLA2-III inh – Blocks human group III sPLA2 activity; Q9NZ20; inhibition, % at 12.2 µM; hit rate 0.56% among 370,000; QFRET BODIPY PC-A2 liposome hydrolysis, fluorescence;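 active means inhibition above mean plus 3 SD of compounds lying within the high and low control bounds, cut at about 19% in these data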;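 further: 0% = median of test compound wells and 100% = no enzyme DMSO wells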
MOR ag counter – OPRM1 agonism in mouse HTR2A counterscreen | shares compounds with HTR2A ag | U2OS OPRM1 beta-arrestin PathHunter, luminescence; DMSO 0%, DAMGO 9.3 µM 100% | activation, % at 9.3 µM | hit rate 5.3% among 2,300 | AID 624380;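 active means mean activation above the mean of DMSO-only wells plus 3 SD, cut at about 0.5% in these data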
Target sequence (P35372 whole entry, looked up): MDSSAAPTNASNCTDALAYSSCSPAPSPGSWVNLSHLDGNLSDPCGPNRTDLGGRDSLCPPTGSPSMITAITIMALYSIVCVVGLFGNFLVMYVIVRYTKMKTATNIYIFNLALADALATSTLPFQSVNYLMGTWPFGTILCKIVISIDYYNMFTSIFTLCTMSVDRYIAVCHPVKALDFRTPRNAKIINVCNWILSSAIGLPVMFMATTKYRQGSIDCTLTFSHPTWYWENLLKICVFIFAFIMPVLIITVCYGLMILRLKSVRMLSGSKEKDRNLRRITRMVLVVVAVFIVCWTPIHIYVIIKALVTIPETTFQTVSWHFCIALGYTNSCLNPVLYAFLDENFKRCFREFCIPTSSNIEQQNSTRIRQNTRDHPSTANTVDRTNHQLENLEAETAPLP
HTR2A ag conf – confirmation of mouse HTR2A serotonin receptor agonists. hit rate 19% among 2,300. shares compounds with HTR2A ag. activation, % at 7.6 µM. AID 624381. CHO-K1 PathHunter beta-arrestin recruitment, luminescence; DMSO 0%, 30 µM serotonin 100%;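 active means mean activation across triplicates above the hit threshold derived in the original primary screen, cut at about 15% in these data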
Numbers without * were called inactive. Sampled rows, rich in hits. Any-hit rate of the full collection: about 3.3%.

How did C(#Cc1ccccc1)Cn1nnc2ccccc21 do in these assays?
NRP1-CendR mod: 5; Hep lipid drop: 9; Arrestin-AP2 inh: -2; M18AAP inhibitor: 1; HTR2A ag: -5; sPLA2-III inh: -2

How did C/C(=N\NC(=O)c1ccccc1O)c1cccc(NC(=O)c2ccccc2)c1 do in these assays?
NRP1-CendR mod: -3; Hep lipid drop: -14; Arrestin-AP2 inh: 11; M18AAP inhibitor: 9; HTR2A ag: 0; sPLA2-III inh: -5

How did Cn1ncc2c(Nc3ccc(O)cc3)nc(Cl)nc21 do in these assays?
NRP1-CendR mod: -1; Hep lipid drop: 18; Arrestin-AP2 inh: 31; M18AAP inhibitor: -5; HTR2A ag: 18*; sPLA2-III inh: -2; MOR ag counter: -1; HTR2A ag conf: -3

Results for COc1cc(/C=N/n2c(-c3ccccc3)n[nH]c2=S)ccc1O ?
NRP1-CendR mod: -8; Hep lipid drop: -2; Arrestin-AP2 inh: -2; M18AAP inhibitor: 20; HTR2A ag: 4; sPLA2-III inh: 7

Results for COC(=O)c1cc(=O)n(Cc2ccc3c(c2)OCO3)c(=Nc2ccc(F)c(Cl)c2)s1 ?
NRP1-CendR mod: 0; Arrestin-AP2 inh: 1; M18AAP inhibitor: -1; HTR2A ag: 14*; sPLA2-III inh: 5; MOR ag counter: 0; HTR2A ag conf: 0

How did O=c1[nH]c(C2CCN(S(=O)(=O)c3ccc(F)cc3)CC2)nc2c1nnn2Cc1ccc2c(c1)OCCO2 do in these assays?
NRP1-CendR mod: -9; Hep lipid drop: 0; Arrestin-AP2 inh: -5; M18AAP inhibitor: -1; HTR2A ag: 15*; sPLA2-III inh: -39; MOR ag counter: -1; HTR2A ag conf: -4

What do the screens show for `CSc1nnc(-c2cccc(NC(=S)NN)c2)o1`?
NRP1-CendR mod: -12; Hep lipid drop: 9; Arrestin-AP2 inh: -7; M18AAP inhibitor: 9; HTR2A ag: 27*; sPLA2-III inh: -4; MOR ag counter: 0; HTR2A ag conf: -4

What do the screens show for `COc1ccc(S(=O)(=O)NCc2csc(-c3cccnc3)n2)cc1`?
NRP1-CendR mod: -4; Hep lipid drop: -26; Arrestin-AP2 inh: -5; M18AAP inhibitor: -6; HTR2A ag: 17*; sPLA2-III inh: 10; MOR ag counter: -1; HTR2A ag conf: -4

How did CC(OC(=O)CCc1nc2ccccc2c(=O)[nH]1)C(=O)NCc1ccc2c(c1)OCO2 (configuration not stated) do in these assays?
NRP1-CendR mod: -6; Hep lipid drop: -8; Arrestin-AP2 inh: -5; M18AAP inhibitor: 0; HTR2A ag: -2; sPLA2-III inh: 1

What do the screens show for `CC(C)(C)SC(=O)CC1NS(=O)(=O)OC2CCCCC12` (configuration not stated)?
NRP1-CendR mod: 8; Hep lipid drop: 1; Arrestin-AP2 inh: -2; M18AAP inhibitor: 7; HTR2A ag: 23*; sPLA2-III inh: 2; MOR ag counter: 0; HTR2A ag conf: -4

Results for Cn1c(N)c(C(=O)COC(=O)CCC2CCCC2)c(=O)n(C)c1=O ?
NRP1-CendR mod: 8; Hep lipid drop: 5; Arrestin-AP2 inh: 1; M18AAP inhibitor: 2; HTR2A ag: 20*; sPLA2-III inh: 0; MOR ag counter: 0; HTR2A ag conf: -5

What do the screens show for `CN(C)/N=C1\C(=O)N(CN2CCN(c3ccccc3)CC2)c2ccccc21`?
NRP1-CendR mod: 4; Arrestin-AP2 inh: 24; HTR2A ag: 22*; sPLA2-III inh: 3; MOR ag counter: -1; HTR2A ag conf: 12

How did Cc1cc(-c2ccc3ccccc3c2)n2ncnc2n1 do in these assays?
NRP1-CendR mod: 7; Hep lipid drop: -7; Arrestin-AP2 inh: 3; M18AAP inhibitor: 2; HTR2A ag: 21*; sPLA2-III inh: 3; MOR ag counter: 0; HTR2A ag conf: 1

Results for O=S(=O)(NC1=NCCCCC1)c1ccc(Cl)cc1 ?
NRP1-CendR mod: 6; Hep lipid drop: -11; Arrestin-AP2 inh: 50; M18AAP inhibitor: -2; HTR2A ag: 7; sPLA2-III inh: 3

What do the screens show for `CCCN1C(=O)/C(=C/C=C2\N(CC)c3ccccc3C2(C)C)SC1=S`?
NRP1-CendR mod: 124; Arrestin-AP2 inh: 5; M18AAP inhibitor: -3; HTR2A ag: 2; sPLA2-III inh: 1

How did CC1(C(=O)NS(=O)(=O)c2ccc(Cl)cc2)CCN1C(=O)C1(c2ccc(Cl)cc2)CCC1 (configuration not stated) do in these assays?
NRP1-CendR mod: 0; HTR2A ag: 3; sPLA2-III inh: -27

Results for OC(c1ccc(F)cc1)c1nc(-c2cccc(C(F)(F)F)c2)cs1 (configuration not stated) ?
NRP1-CendR mod: 13; HTR2A ag: 23*; sPLA2-III inh: -9; MOR ag counter: 0; HTR2A ag conf: -6

Results for CCCCCCn1c(SCC(=O)NC2CCS(=O)(=O)C2)nc2ccccc2c1=O (configuration not stated) ?
NRP1-CendR mod: 11; HTR2A ag: 4; sPLA2-III inh: -1

How did O=C(CN1C(=O)NC2(CCCC2)C1=O)OCc1c(F)cccc1Cl do in these assays?
NRP1-CendR mod: -8; Arrestin-AP2 inh: 3; HTR2A ag: 17*; sPLA2-III inh: 9; MOR ag counter: -1; HTR2A ag conf: -1

How did CCN(CC)S(=O)(=O)c1cccc(NC(=O)COC(=O)CCC(=O)c2cccs2)c1 do in these assays?
NRP1-CendR mod: -9; Hep lipid drop: -8; Arrestin-AP2 inh: -7; M18AAP inhibitor: -2; HTR2A ag: -3

What do the screens show for `COC(=O)[C@]12C[C@H](CC(=O)NCc3ccc(OC)c(OC)c3)C(=O)N(CCC3=CCCCC3)C1=C[C@H](C(C)(C)C)O[C@@H]2C`?
sPLA2-III inh: -13

What do the screens show for `CCOC(=O)c1c(NC(=O)CN2C(=O)C(=O)N(C(C)C)C2=O)sc(C)c1CC`?
NRP1-CendR mod: 0; Arrestin-AP2 inh: -11; HTR2A ag: 3; sPLA2-III inh: 3

Results for Cc1ccc(C(=O)N2[C@@H]3CN(C)C(=O)[C@@]2(Cc2ccccc2)[C@H]2C(=O)N(Cc4ccccc4)C(=O)[C@@H]32)cc1 ?
NRP1-CendR mod: 0; Arrestin-AP2 inh: -9; HTR2A ag: -3; sPLA2-III inh: -3

Results for O=C(NCc1cc(C(F)(F)F)cc(C(F)(F)F)c1)c1cc(-c2cc(F)ccc2OCC2CCCO2)n[nH]1 (configuration not stated) ?
NRP1-CendR mod: 2; HTR2A ag: -2; sPLA2-III inh: 3

Bioassay records from PubChem BioAssay.
